Reference: the EternaBench riboswitch data

Test system: MS2 coat protein
Assay: apparent Kd, MS2 coat protein; higher = weaker binding; RNA-MaP array; FMN 200 µM where present
Procedure, shortened: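 Stalled E. coli RNA polymerase transcribed each design on Illumina sequencing-chip clusters. The clusters were titrated with SNAP-549-labelled MS2 coat protein, starting at 0.7 or 1.5 nM and doubling up to 3 µM, first without ligand and then with constant ligand, in 100 mM Tris-HCl pH 7.5, 80 mM KCl, 4 mM MgCl2, BSA, DTT, yeast tRNA and Tween-20. Green signal was normalised to red-channel RNA signal and to the control-cluster median Fmax. The apparent Kd is the median of filtered binding-curve fits made for each cluster.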

[1] = designed as: ON switch for flavin mononucleotide, no ligand
[2] = ligand present: flavin mononucleotide, designed as: ON switch for flavin mononucleotide
[3] = designed as: OFF switch for flavin mononucleotide, no ligand
[4] = ligand present: flavin mononucleotide, designed as: OFF switch for flavin mononucleotide

Sequence | apparent Kd [1] | apparent Kd [2] | apparent Kd [3] | apparent Kd [4]
AUACAUACAAAGUUACAUGAGGAUCACCCAUGUUUAUUGGGAAGAAGGGUAACAUUAUUAGAUGUAUAGGAUAUUUCACAAUUG | 537 nM | 275 nM | – | –
UUAUUAAAUGUAGGAUAUGCAUAUUAUUAUUAUGCAGAAGGACAUGAGGAUCACCCAUGUAUAUUAUUAUUAUUUAUUAUUUAU | – | – | 45.7 nM | 61.7 nM
UGUCGGAGCAGAGGAUAUUACAUGAGGAUCACCCAUGUAUGAACCAAUAGCUGGAAACAGCAAUGUAAGAAGGCUGUUCCGACA | – | – | 11.9 nM | 134 nM
UUAAAUCAUGUAGGAUAUGCAUGGCGAAGCUACGCAGAAGGACAUGAGGAUCACCCAUGUUAAAGCUACCGAGUACGGUGGCAA | – | – | 121 nM | 193 nM
AUUUAUGGCCAGAAGGACAUGAGGAUCACCCAUGUAGGAUAUGGACGAUUUUGCUCGGCGGUUUGUUAAGGAAGCACCGGUGGU | 14.3 nM | 7.23 nM | – | –
CGCUCAUUAUAUAAGGAAAGAAUCAGAAGGCGUUACAUGAGGAUCACCCAUGUUUUGUAUAGUAACGAGGAUAUGAUAUGAGCG | – | – | 18.6 nM | 16 nM
UGUUGUUCAGGAUAUGGUGUGUUCUACAUGAGGAUCACCCAUGUGGGUCCUGGUUUGGCGUCAGAAGGGAAUGUUG | – | – | 750 nM | 746 nM
UAGAUUAGAAGUUAACAUGAGGAUCACCCAUGUAUUGGAACAGAGGAUAUGCAUGUUUGAUAGUAGCAGAAGGCUGAAGGUGGA | 98.1 nM | 104 nM | – | –
GAGCAGGAAGGAUAUACAUGAGGAUCACCCAUGUACCAUCAAGGCUUUGAUUUUCACGGUAGAAGGUCCCAAUA | – | – | 40.3 nM | 51.4 nM
UCGAGCAGGGAAUGGACGCUGAAGUAGGAUAUCCGCGUGGCCGUCCACAUGAGGAUCACCCAUGUGGAGAAGGGCUACAGCGAA | – | – | 5.5 nM | 5.63 nM
UCAUGACAUGAGGAUCACCCAUGUCAGGAUAUCUACAGAACCUCAUGUAAAAAACUGUAGAGAAGGGAUAUGAA | – | – | 22 nM | 25 nM
UAAUCUCAGAUAGGAUAUAUAGGAUAAUUUAAGACCGAACAUGAGGAUCACCCAUGUGAUUAUUCGUAGAAGGAUCAAUGACCC | 78.3 nM | 76.2 nM | – | –
GGUACCAACACAGGAUAUGCUUUCCUUUGGGAAGCAGAAGGGUGAAACAUGAGGAUCACCCAUGUGGUGCCAGGGCGUGAGCCC | 1360 nM | 79.5 nM | – | –
AGCUGUGACGUUACAGUUCCGUUACAUGAGGAUCACCCAUGUCAGGAUAUAUGCACUCUUGAAUCAUAGAAGGGACAGAGGUGG | – | – | 161 nM | 157 nM
AAAAAACAUGAGGAUCACCCAUGUGAGGAUAUGCGAAAAAAAAAAAAAAAAAAAAAAAGCAGAAGGCACAAAAA | – | – | 43.9 nM | 60.8 nM
GUACCUUAUGAGAAGGCGAUCAUGAAACAUGAUCGAGGAUAUCAUGAAAACAUGAGGAUCACCCAUGUAUGGGUAUUAUGGUAC | 49.6 nM | 17.7 nM | – | –
AAUCAGCGGAACUUGACAUCCCUACAUGAGGAUCACCCAUGUCAGGAUAUAUGCUCUCGAGCUGCAUAGAAGGGACAUAGUGGG | – | – | 50.6 nM | 71.3 nM
GUCCUCUCUGAGGAUAUUAUCUGGUUCGAUUGAUAAGAAGGCAGUACAUGAGGAUCACCCAUGUGGGUCGUCUG | – | – | 31 nM | 83.7 nM
GUAGCAUACCGAGGAUAUUCAUACAAUAAAUAGACAUGAGGAUCACCCAUGUGGCGAAAGCCUUGGGAGAAGGCGGAAUGCUAC | 451 nM | 37.6 nM | – | –
CAAAAGCUAGGAUAUGCCAAUUGUUCCUUAAGUCAAAAUAAACAUGAGGAUCACCCAUGUAGAAGGAGCCCAAC | – | – | 35.9 nM | 19.8 nM
UUUAUGGGACAGAAGGGCAUUUACAUGAGGAUCACCCAUGUUCAUCAUUGCAGGAUAUGUAUUACAUGAGGAUCACCUAUGUAC | 74.9 nM | 24.4 nM | – | –
UUUAUUUUUACAGGAUAUCAUCUAUAUAUCACAUGCACAUGUUUACAUGAGGAUCACCCAUGUUUUGAGAAGGGUAAUGAAACA | 79.6 nM | 59 nM | – | –
GAACUGAGGCAAAGCUUUAGUCGUACAUGAGGAUCACCCAUGUAGGAUAUGGUAGGCUUUGCUUACCAGAAGGACAGAGUGAUC | – | – | 102 nM | 139 nM
AGCUAGUCAGGAUAUACGAACAUGUCAAAAGACGAGAACGGACAUGAGGAUCACCCAUGUAGAAGGGACUAGCA | – | – | 55 nM | 325 nM
AAAGUGUAAGGAUAUGCUGCUCGUCACUUGCGUGAUGAGUAGCAGAAGGUACAUGAGGAUCACCCAUGUAAAGA | – | – | 32.3 nM | 40.6 nM
UUUUAACAUGAGGAUCACCCAUGUGAGGAUAUCGAAAUUUAUAUUUAUAUUAAUUUAUCGAGAAGGCACAUUUU | – | – | 149 nM | 164 nM
UUUUUACAUGAGGAUCACCCAUGUCAGGAUAUCCUUAUAUUUUAUUAUUUUAUUUUUUGGAGAAGGGACUAUUA | – | – | 367 nM | 225 nM
AGUGCGAUGGGAGGAUAUCAUGGUCUAAUUAAUAAAAGGAUCACAUGAGGAUCACCCAUGUGUCAUGAGAAGGCCCUCGAGACC | 74.2 nM | 11.2 nM | – | –

Sequence | apparent Kd [1] | apparent Kd [2] | apparent Kd [3] | apparent Kd [4]
GGUGCGUAUGUGAGGAUAUGCUGGUCCUUGGAUCGGCAGAAGGCACAUGAGGAUCACCCAUGUGGUGUCGUACU | – | – | 300 nM | 25.5 nM
UUUUUAUAACAAGGAUAUACUAAACAUGAGGAUCACCCAUGUAAUAUUAUGAGUGAGAGAGAGAAGUAGAAGGUGUAUUAUUUU | – | – | 96 nM | 120 nM
AUAAUUUUAUAUAUCAUAUAAAUCAGAAGGCAUAACAUGAGGAUCACCCAUGUAUAUUAUUGUUAUGAGGAUAUGAUUUCGUUA | – | – | 9.12 nM | 42.5 nM
ACUAGAUGAGGAUAUGCAUAUUUUCGUGUUCUUCUAGGUUAACAUGAGGAUCACCCAUGUAGAAGGCGUCUAUA | – | – | 19.7 nM | 35 nM
UAUUUAUAGCAAGGAUAUGAUUAUUAUUAUUUAUCAGAAGGUGCACAUGAGGAUCACCCAUGUUUUAUAUAUAAUAAUUUAAUU | – | – | 113 nM | 30.6 nM
UACGACUUCGUAGGAUAUGUAUUUCAUUUCUACAUGAGGAUCACCCAUGUUUGCAUUUUUUUUUGACAGAAGGACGUAAUCGUA | 15.4 nM | 10.5 nM | – | –
UUAAAUCAUGUAGGAUAUGCAUGGCGAAGCUACGCAGAAGGACAUGAGGAUCACCCAUGUUCUGGCGUCUGAGUACAGAUGCAA | – | – | 20.3 nM | 48.8 nM
ACUACUUAGUGAGGAUAUACAUAAUUUAUAACUGUAGAAGGCACAAACCUCAAUACAUGAGGAUCACCCAUGUUUUAUAUCUAU | – | – | 32.7 nM | 46.4 nM
UAAUCGUUGCAGAAGGUUAUUAUUAUAACGUGACACUUAACAUGAGGAUCACCCAUGUUUUUGAUGAAGGAUAUGCAACGGUAG | – | – | 8.04 nM | 7.71 nM
GGAGCACAUGAAUACAUGAGGAUCACCCAUGUCGAAUGAUAUGAGGAUAUGGAUCGGAAAACGAUCUAGAAGGCAUAGUGCUCC | 76.5 nM | 10.2 nM | – | –
UUAUACGGUGAGGAUAUCUUCACUAAAGUGUGAAGAGAAGGCGCUACAUGAGGAUCACCCAUGUCUAUGGGCAG | – | – | 556 nM | 755 nM
CAGACCGGCGCAGGAUAUGUCGACAUGAGGAUCACCCAUGUAAGCCUUGUCUGGUCCGGUGUGUGACAGAAGGGUGUCGGCCAA | – | – | 29.5 nM | 21.9 nM
GUCAGCUCGUGAGGAUAUACAUGUGCUGGAUACAGCACUAUUAAAUUCACAUGAGGAUCACCCAUGUAGAAGGCACGAGCUGAU | – | – | 15.6 nM | 17.8 nM
UAUGGUUAAGUCAGGAUAUACUAAUAGAAAUCUGUGUAGAAGGGACAUGAGGAUCACCCAUGUAUGGUAGUGUU | – | – | 68.7 nM | 75.1 nM
GAUCCGUCCUAGAAGGCCAUUCAACAUGAGGAUCACCCAUGUGCGAACUGGAGGAUAUAGGUGGGAUAGGCCUAGGGCCCGGUC | 9.38 nM | 6.12 nM | – | –
GUGUACAGAGGAUAUACAUAAGCUAGGAAACUAGCAACUUCACAUGAGGAUCACCCAUGUAGAAGGCUGUACAC | – | – | 13.9 nM | 17.8 nM
GGUGCCAUGUAGAAGGCAGAUCUGAUUCAGAUCUGAGGAUAUACAUGAGGAUCACCCAUGUAAAGGCACCGCCCGAGAGUGCAA | – | – | 7.46 nM | 17.6 nM
AUGUGGUGCGUAGGAUAUCAUUGAGGGAAACCCUGAGAAGGACGUGAGGACAUGAGGAUCACCCAUGUGGAUCACCCAUGUCAU | – | – | 196 nM | 253 nM
CACCAGCGAGGAUAUACACGUGGUCUCCACUCCCGGUGGUAACAUGAGGAUCACCCAUGUAGAAGGCGCAACAU | – | – | 42 nM | 220 nM
UGCGGCGCGGGCCACCGCAGGGCCAGAAGGACAUGAGGAUCACCCAUGUGGCAGGACAGGGCGGUGUAGGAUAUGGCAGGCUGG | – | – | 16.7 nM | 20.8 nM
GCGUUGAACGAGAAGGCCACUACAUGAGGAUCACCCAUGUCGUGGAGUAUUGGAGGAUAUCGAUCGGCGUCUCAUGAGGACAUA | – | – | 5.34 nM | 5.62 nM
AUCAGCUCGUCAGGAUAUACGUGACUGCGUCAGCAGUGUGGUAAGAUCACAUGAGGAUCACCCAUGUAGAAGGGACGAGCUGAU | – | – | 53.2 nM | 580 nM
GCAGUAAAUAAAUGCACAUGAGGAUCACCCAUGUGGGAGGCACAGGAUAUCGCAUCAUAGCGGUGCGAGAAGGGUGAUAAUCUC | 346 nM | 72.3 nM | – | –
GCCAUCGCAUGAGGAUAUGCUCCGGUUUCCGGAGCAGAAGGCAUGUAAUAAAACAUGAGGAUCACCCAUGUAGUUAAGAUGGCA | 7.94 nM | 6 nM | – | –
AUGAGAAUUGUUAGGAUAUCCGUAAGUAAGUACUGGGAGAAGGGACAUGAGGAUCACCCAUGUGAUAGCCGACU | – | – | 102 nM | 80.6 nM
UCCACUGCUGAGAAGGGAUCCGUGUGGUUCGAAUCAGGAUAUCGAUACAGUGCAGCAUGAGGACAUGAGGAUCACCCAUGUAUC | 13.2 nM | 11.3 nM | – | –
UUCCAACAUGAGGAUCACCCAUGUCGGAAGCAUUAAGGAUAUGGGCGGCCGGUGGCUGAACCAGAAGGUAAGCCAG | 15.3 nM | 18.1 nM | – | –
